# Reference: ChEMBL document CHEMBL1148398, “Design, synthesis, and biological evaluation of thio-containing compounds with serum HDL-cholesterol-elevating properties” (2004)
# What was measured:
# Cricetinae gen. sp. [1] = experiment: Percent change in total plasma cholesterol following oral administration of compound in hypercholesterolemic hamsters at 100 mg/kg/day for 14 days; type: functional
# How it was run: (§1)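 Male Syrian Golden hamsters pre-fed chow plus 0.25% cholesterol for 2 weeks and kept on it. Dosed 100 mg/kg/day by oral gavage in 2% Tween 80/saline for 14 days. Serum total cholesterol and glycerol-blanked triglycerides read enzymatically; lipoproteins separated by FPLC with cholesterol measured in each fraction. % change versus vehicle controls; six per group, p < 0.05.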
# Cricetinae gen. sp. [2] = experiment: Percent change in very low-density lipoprotein cholesterol following oral administration of compound in hypercholesterolemic hamsters at 100 mg/kg/day for 14 days; type: functional; how it was run: as §1
# Cricetinae gen. sp. [3] = experiment: Effect of compound on high-density lipoprotein cholesterol levels in 3rd group of cholesterol-fed male hamsters at 30 mg/kg/day after 14 days of treatment; type: functional, organism-based
# Rattus norvegicus [4] = experiment: Percent change in total plasma cholesterol in hypercholesterolemic rats dosed at 100 mg/kg/day for 8 days; type: functional
# Rattus norvegicus [5] = experiment: Percent change in high-density lipoprotein cholesterol following oral administration of compound in normal chow-fed rats at 100 mg/kg/day for 4 days; type: functional
# How it was run: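 Chow-fed male Sprague–Dawley CD rats, 60–80 g, gavaged 100 mg/kg/day for 4 days in 1.3% Tween 80/0.25% CMC. Fasted overnight, bled 24 h after the last dose. Total cholesterol and glycerol-blanked triglycerides read enzymatically; lipoproteins by FPLC with cholesterol per fraction. % change versus control; six per group, p < 0.05.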
# Rattus norvegicus [6] = experiment: Effect of compound on alanine aminotransferase (ALT) levels in 3rd group of normal chow-fed male rats after a dose of 5 mg/kg/day; type: functional, organism-based
# How it was run: (§2)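 Male Sprague–Dawley CD rats (60–80 g) on standard chow under a reversed 12 h light/dark cycle. Compound was suspended in 1.3% Tween 80/0.25% CMC and given as a single daily oral gavage dose for 4 days. Rats were fasted overnight and killed 24 h after the last dose. Serum ALT, AST, ALKP and LDH were read on a clinical analyzer. Weight gain was start versus end weight. Mean ± SEM, n = 6.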
# Rattus norvegicus [7] = experiment: Effect of compound on alanine aminotransferase (ALT) levels in 5th group of normal chow-fed male rats after a dose of 20 mg/kg/day; type: functional, organism-based; how it was run: as §2
# Rattus norvegicus [8] = experiment: Effect of compound on alanine aminotransferase (ALT) levels in 6th group of normal chow-fed male rats after a dose of 50 mg/kg/day; type: functional, organism-based; how it was run: as §2
# Rattus norvegicus [9] = experiment: Effect of compound on alanine aminotransferase (ALT) levels in 7th group of normal chow-fed male rats after a dose of 100 mg/kg/day; type: functional, organism-based; how it was run: as §2
# Rattus norvegicus [10] = experiment: Effect of compound on alkaline phosphatase (ALKP) levels in 1st group of normal chow-fed male rats after a dose of 1 mg/kg/day; type: functional, organism-based; how it was run: as §2
# Rattus norvegicus [11] = experiment: Effect of compound on aspartate aminotransferase (AST) levels in 2nd group of normal chow-fed male rats after a dose of 2 mg/kg/day; type: functional, organism-based; how it was run: as §2
# Rattus norvegicus [12] = experiment: Effect of compound on aspartate aminotransferase (AST) levels in 5th group of normal chow-fed male rats after a dose of 20 mg/kg/day; type: functional, organism-based; how it was run: as §2
# Rattus norvegicus [13] = experiment: Effect of compound on aspartate aminotransferase (AST) levels in 6th group of normal chow-fed male rats after a dose of 50 mg/kg/day; type: functional, organism-based; how it was run: as §2
# Rattus norvegicus [14] = experiment: Effect of compound on lactic dehydrogenase (LDH) levels in 2nd group of normal chow-fed male rats after a dose of 2 mg/kg/day; type: functional, organism-based; how it was run: as §2
# Rattus norvegicus [15] = experiment: Effect of compound on liver weight in 4th group of normal chow-fed male rats after a dose of 10 mg/kg/day; type: functional
# How it was run: (§3)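 Male Sprague–Dawley CD rats, 60–80 g, on chow with a reverse 12 h light/dark cycle. Given one oral gavage dose daily for 4 days, suspended in 1.3% Tween 80/0.25% CMC. Fasted overnight and sacrificed 24 h after the last dose for blood and liver. Serum liver enzymes read on a clinical analyzer. Six per group, mean ± SEM.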
# Rattus norvegicus [16] = experiment: Effect of compound on relative liver weight in 5th group of normal chow-fed male rats after a dose of 20 mg/kg/day; type: functional
# How it was run: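 Chow-fed male Sprague–Dawley CD rats, 60–80 g, dosed by oral gavage once daily for 4 days in 1.3% Tween 80/0.25% CMC. Fasted overnight and sacrificed 24 h after the last dose. Liver weight expressed as % of body weight at termination. Six per group, mean ± SEM.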
# Rattus norvegicus [17] = experiment: Effect of compound on high-density lipoprotein cholesterol levels in 6th group of normal chow-fed male rats after a dose of 50 mg/kg/day; type: functional, organism-based
# Rattus norvegicus [18] = experiment: Effect of compound on low-density lipoprotein cholesterol levels in 2nd group of normal chow-fed male rats after a dose of 2 mg/kg/day; type: functional, organism-based
# How it was run: (§4)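 Male Sprague–Dawley CD rats, 60–80 g, on standard chow with reverse 12 h light/dark cycle. One oral gavage dose daily for 4 days, suspended in 1.3% Tween 80 and 0.25% CMC. Fasted overnight; sacrificed 24 h after the last dose. Serum TC on clinical analyzer, lipoproteins by FPLC with cholesterol per fraction, T4 on analyzer. Mean ± SEM, six rats per group.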
# Rattus norvegicus [19] = experiment: Effect of compound on low-density lipoprotein cholesterol levels in 6th group of normal chow-fed male rats after a dose of 50 mg/kg/day; type: functional, organism-based; how it was run: as §4
# Rattus norvegicus [20] = experiment: Effect of compound on total plasma cholesterol levels in 1st group of normal chow-fed male rats after a dose of 1 mg/kg/day; type: functional, organism-based; how it was run: as §4
# Rattus norvegicus [21] = experiment: Effect of compound on total plasma cholesterol levels in 7th group of normal chow-fed male rats after a dose of 100 mg/kg/day; type: functional, organism-based
# How it was run: (§5)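 Male Sprague–Dawley CD rats (60–80 g) on Purina 5001 chow with a reverse 12 h light/dark cycle. Dosed once daily by oral gavage for 4 days, suspended in 1.3% Tween 80 / 0.25% CMC. Fasted overnight and bled 24 h after the last dose. Serum TC and glycerol-blanked TG measured enzymatically; VLDL-C by FPLC fractionation with cholesterol assay. n=6, mean ± SEM.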
# Rattus norvegicus [22] = experiment: Effect of compound on very low-density lipoprotein cholesterol levels in 2nd group of normal chow-fed male rats after a dose of 2 mg/kg/day; type: functional, organism-based; how it was run: as §5
# [23] = Effect on serum lipids in 2nd group of normal chow-fed male rats after a dose of 2 mg/kg/day was evaluated as ratio of total plasma cholesterol levels to high-density lipoprotein cholesterol levels; type: functional
# How it was run: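 Male Sprague–Dawley CD rats, 60–80 g, chow-fed, dosed by oral gavage daily for 4 days in 1.3% Tween 80/0.25% CMC. Fasted overnight, bled 24 h after the last dose. Serum total cholesterol by enzymatic reagent; HDL-C from cholesterol in FPLC fractions; TPC/HDL-C ratio calculated. Six per group, mean ± SEM.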
# Rattus norvegicus [24] = experiment: Effect of compound on liver weight in 7th group of normal chow-fed male rats after a dose of 100 mg/kg/day; type: functional; how it was run: as §3
# Mesocricetus auratus = experiment: Effect of compound on gain in body weight in 3rd group of cholesterol-fed male hamsters at 30 mg/kg/day after 14 days of treatment
# Cricetinae gen. sp. [25] = experiment: Effect of compound on total plasma cholesterol levels in 2nd group of cholesterol-fed male hamsters at 10 mg/kg/day after 14 days of treatment; details: Mesocricetus auratus
# Cricetinae gen. sp. [26] = experiment: Effect of compound on alkaline phosphatase (ALKP) levels in 4th group of cholesterol-fed male hamsters at 100 mg/kg/day after 14 days of treatment; details: Mesocricetus auratus
structure (smiles),measurement,setting,value
CCN1CC(=O)N(c2cc(Cl)ccc2C)C1=S,Change,Cricetinae gen. sp. [1],-3.3%
same,Change,Cricetinae gen. sp. [2],-33.4%
same,Serum level,Cricetinae gen. sp. [3],156 mg/dL
same,Change,Rattus norvegicus [4],53%
same,Change,Rattus norvegicus [5],89.1%
same,Level,Rattus norvegicus [6],62 U l-1
same,Level,Rattus norvegicus [7],78 U l-1
same,Level,Rattus norvegicus [8],62 U l-1
same,Level,Rattus norvegicus [9],67 U l-1
same,Level,Rattus norvegicus [10],312 U l-1
same,Level,Rattus norvegicus [11],195 U l-1
same,Level,Rattus norvegicus [12],318 U l-1
same,Level,Rattus norvegicus [13],232 U l-1
same,Level,Rattus norvegicus [14],692 U l-1
same,Liver weight,Rattus norvegicus [15],8.3 g
same,Relative liver weight,Rattus norvegicus [16],4.3%
same,Serum level,Rattus norvegicus [17],61 mg/dL
same,Serum level,Rattus norvegicus [18],5.7 mg/dL
same,Serum level,Rattus norvegicus [19],7.1 mg/dL
same,Serum level,Rattus norvegicus [20],55 mg/dL
same,Serum level,Rattus norvegicus [21],118 mg/dL
same,Serum level,Rattus norvegicus [22],2.8 mg/dL
same,Ratio,[23],1.37
same,Liver weight,Rattus norvegicus [24],7.8 g
same,Body weight,Mesocricetus auratus,8.2 g
same,Serum level,Cricetinae gen. sp. [25],370 mg/dL
same,Level,Cricetinae gen. sp. [26],136 U l-1
